{"source": "paper PMC3581696", "about": "(The Journal of General Physiology, 2013)", "key": {"mEAG1 Y699A channels": {"target": "T1, mEAG1 Y699A channels (Mus musculus, UniProt Q60603, Y699A)", "T1 sequence (Q60603 1-989 Y699A)": "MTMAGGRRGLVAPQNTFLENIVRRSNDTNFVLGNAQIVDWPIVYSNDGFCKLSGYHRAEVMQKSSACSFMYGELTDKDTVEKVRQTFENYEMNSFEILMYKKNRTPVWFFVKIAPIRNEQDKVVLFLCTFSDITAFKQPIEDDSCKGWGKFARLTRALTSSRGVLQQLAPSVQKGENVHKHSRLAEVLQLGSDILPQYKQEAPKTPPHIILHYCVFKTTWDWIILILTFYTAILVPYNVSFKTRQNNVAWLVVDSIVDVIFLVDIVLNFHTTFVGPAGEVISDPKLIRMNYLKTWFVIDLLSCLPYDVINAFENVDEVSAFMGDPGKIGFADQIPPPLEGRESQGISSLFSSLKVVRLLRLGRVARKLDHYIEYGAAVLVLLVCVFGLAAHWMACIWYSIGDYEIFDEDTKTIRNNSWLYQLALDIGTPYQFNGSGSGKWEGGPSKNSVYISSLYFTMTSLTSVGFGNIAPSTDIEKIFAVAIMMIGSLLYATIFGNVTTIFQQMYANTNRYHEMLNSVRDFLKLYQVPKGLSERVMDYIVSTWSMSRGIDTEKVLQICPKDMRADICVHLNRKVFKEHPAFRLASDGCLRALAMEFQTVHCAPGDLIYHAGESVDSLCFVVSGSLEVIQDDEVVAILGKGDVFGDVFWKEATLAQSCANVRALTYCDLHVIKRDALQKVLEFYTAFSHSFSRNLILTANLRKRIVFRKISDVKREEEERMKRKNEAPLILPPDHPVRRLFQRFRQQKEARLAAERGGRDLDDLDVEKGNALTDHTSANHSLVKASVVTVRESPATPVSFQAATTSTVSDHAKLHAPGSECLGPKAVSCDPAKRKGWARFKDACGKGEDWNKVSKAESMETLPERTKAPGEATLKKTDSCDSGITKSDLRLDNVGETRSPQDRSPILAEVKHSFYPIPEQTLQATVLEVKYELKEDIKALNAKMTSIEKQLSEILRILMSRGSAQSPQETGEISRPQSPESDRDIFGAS", "experiment": "Inside-out patch-clamp of intrinsic ligand mutant channels", "format": "cell-based", "procedure,_shortened": "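mEAG1 mutant cRNA was injected into defolliculated Xenopus oocytes, and the vitelline membrane was removed. Inside-out patches were bathed in symmetric 130 mM KCl, 10 mM HEPES, 0.2 mM EDTA, pH 7.2, holding at −100 mV. Steps of 0.1 s from −140 to +50 mV (10-mV increments) were followed by −120 mV tails, without or with 30 µM flavonoid. Peak tails were normalized and Boltzmann-fitted. Deactivation time constant came from single-exponential fits of the −120 mV tail after +50 mV; two-tailed t test.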"}, "mEAG1 Δ2–173 channels": {"target": "T2, mEAG1 Δ2–173 channels (Mus musculus, UniProt Q60603)", "T2 sequence (Q60603 with tags, fused parts or gaps)": "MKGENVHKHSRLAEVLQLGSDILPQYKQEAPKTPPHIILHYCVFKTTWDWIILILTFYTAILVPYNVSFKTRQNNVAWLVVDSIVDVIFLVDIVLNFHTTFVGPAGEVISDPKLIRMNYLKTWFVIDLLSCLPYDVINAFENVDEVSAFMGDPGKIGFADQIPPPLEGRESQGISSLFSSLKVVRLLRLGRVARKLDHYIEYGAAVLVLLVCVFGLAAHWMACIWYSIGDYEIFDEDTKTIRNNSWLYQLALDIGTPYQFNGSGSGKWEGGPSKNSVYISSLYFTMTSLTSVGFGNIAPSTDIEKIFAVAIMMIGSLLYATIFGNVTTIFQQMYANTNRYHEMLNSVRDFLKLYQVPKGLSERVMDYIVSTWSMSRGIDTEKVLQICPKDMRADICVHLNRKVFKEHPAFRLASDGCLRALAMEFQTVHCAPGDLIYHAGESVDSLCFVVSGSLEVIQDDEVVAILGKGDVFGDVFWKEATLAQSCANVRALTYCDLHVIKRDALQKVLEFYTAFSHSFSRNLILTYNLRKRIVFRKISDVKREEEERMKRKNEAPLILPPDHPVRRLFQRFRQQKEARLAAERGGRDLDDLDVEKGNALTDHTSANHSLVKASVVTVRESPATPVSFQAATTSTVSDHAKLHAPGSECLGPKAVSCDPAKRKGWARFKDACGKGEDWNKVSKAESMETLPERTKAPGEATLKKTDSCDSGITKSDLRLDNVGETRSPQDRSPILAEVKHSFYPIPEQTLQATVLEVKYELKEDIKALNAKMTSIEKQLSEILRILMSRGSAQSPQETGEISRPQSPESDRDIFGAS", "experiment": "Inside-out patch-clamp of amino-terminal deletion mutant channels", "format": "cell-based", "procedure,_shortened": "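Δ2–173 mEAG1 was expressed in Xenopus oocytes and recorded in inside-out patches in symmetric 130 mM KCl/HEPES/EDTA, pH 7.2, held at −100 mV. Steps of 3 s from −100 to +100 mV (20-mV increments) returned to −100 mV for 1 s, with 0 or 30 µM flavonoid. Conductance–voltage data were fit with a product of two Boltzmann functions, with inactivation parameters and activation slope held fixed. The −100 mV tail after a step to −40 mV was fit with a single exponential.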"}, "[1]": {"target": "T3, Y699A mutant CNBHD from mEAG1 (Mus musculus, UniProt Q60603, Y699A)", "T3 sequence (Q60603 552-724 Y699A)": "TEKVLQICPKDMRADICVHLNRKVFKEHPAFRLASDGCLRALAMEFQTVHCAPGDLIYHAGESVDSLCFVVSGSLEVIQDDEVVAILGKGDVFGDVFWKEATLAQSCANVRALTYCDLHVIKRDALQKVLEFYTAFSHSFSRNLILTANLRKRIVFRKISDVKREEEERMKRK", "experiment": "Fisetin fluorescence anisotropy binding assay, Y699A CNBHD", "conditions": "Kd (apparent affinity), 5 µM fisetin, fit with Eq. 7"}}, "note": "pKd: −log10 of the molar value. “And” between values parts separate entries of the source, which are not always exact repeats. Equal entries are not always repeated.", "data": [{"smiles": "O=c1c(O)c(-c2ccc(O)c(O)c2)oc2cc(O)ccc12", "note": "[Fisetin, 2-(3,4-dihydroxyphenyl)-3,7-dihydroxychromen-4-one]", "values": [{"measurement": "potentiation of mEAG1 Y699A channels", "setting": "mEAG1 Y699A channels; 30 µM fisetin", "result": "did not potentiate"}, {"measurement": "time constant of deactivation", "setting": "mEAG1 Y699A channels; with 30 µM fisetin, at −120 mV, 5.0 ± 0.4 ms without, n = 10, P = 0.06", "result": "6.4 ± 0.6", "unit": "ms"}, {"measurement": "V1/2 of the conductance–voltage relationship", "setting": "mEAG1 Y699A channels; with 30 µM fisetin, −54.9 ± 3.5 mV without, n = 10, P = 0.65", "result": "−57.2 ± 3.6", "unit": "mV"}, {"measurement": "increase of peak conductance after a step to −40 mV", "setting": "mEAG1 Δ2–173 channels; 30 µM fisetin, average", "result": 1.7, "unit": "fold"}, {"measurement": "time constant of deactivation", "setting": "mEAG1 Δ2–173 channels; with 30 µM fisetin, after a step to −40 mV, 117 ± 1 ms without, n = 3", "result": "375 ± 36", "unit": "ms"}, {"measurement": "time constant of deactivation (tail currents of Fig. 5 C)", "setting": "mEAG1 Δ2–173 channels; with 30 µM fisetin, tail at −100 mV after step to −40 mV, 116 ms without", "result": 239, "unit": "ms"}, {"measurement": "pKd", "setting": "[1]", "result": "4.52 and ≤ 4.52"}]}]}
